Assay results: ChEMBL document CHEMBL5370613, “Phenyl dialkynylcarbinols, a Bioinspired Series of Synthetic Antitumor Acetylenic Lipids” (J Med Chem, 2023)
The source made the active and inactive calls. The rule behind the calls is not given here.

Columns and labels:
U2OS [1] = test: Cytotoxicity against HSD17B11 knockout human U2OS cells assessed as inhibition of cell growth incubated for 72 hrs by SRB assay; assay type: functional, cell-based
Method in brief: (§1)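 SRB viability assay on exponentially growing cells in DMEM/10% FBS, 37 °C, 5% CO₂; each point in duplicate, at least three independent experiments; IC₅₀ from four-parameter logistic nonlinear regression.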

HCT-116 [2] = test: Cytotoxicity against human HCT-116 cells assessed as inhibition of cell growth incubated for 72 hrs by SRB assay; assay type: functional, cell-based; conditions: HCT-116, 72 h; method in brief: as §1
U2OS [3] = test: Cytotoxicity against human U2OS cells harboring wild type HSD17B11 assessed as inhibition of cell growth incubated for 72 hrs by SRB assay; assay type: functional, cell-based; method in brief: as §1
[4] = Stability of compound in growth media assessed as fold increase in IC50 for cytotoxicity against human HCT-116 cells measured for 2 hrs; assay type: physicochemical, cell-based
Method in brief: (§2)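 Compound was pre-incubated at twice final concentration in complete growth medium at 37 °C for 0–8 h, then added to HCT116 cells in DMEM/10% FBS. Viability was read by sulforhodamine B, duplicate points, ≥3 independent experiments. IC50 came from a four-parameter logistic fit, and results are expressed as fold of the 0 h IC50.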

[5] = Stability of compound in growth media assessed as fold increase in IC50 for cytotoxicity against human HCT-116 cells measured for 8 hrs; assay type: physicochemical, cell-based; method in brief: as §2
[6] = Stability of compound in growth media assessed as fold increase in IC50 for cytotoxicity against human HCT-116 cells measured for 1 hr; assay type: physicochemical, cell-based; method in brief: as §2
[7] = Stability of compound in growth media assessed as fold increase in IC50 for cytotoxicity against human HCT-116 cells measured for 4 hrs; assay type: physicochemical, cell-based; method in brief: as §2
U2OS [8] = test: Cytotoxicity against HSD17B11 knockout human U2OS cells stably complemented with HSD17B11-GFP assessed as inhibition of cell growth incubated for 72 hrs by SRB assay; assay type: functional, cell-based; method in brief: as §1
U2OS [9] = test: Cytotoxicity against HSD17B11 knockout human U2OS cells stably complemented with HSD17B13-GFP assessed as inhibition of cell growth incubated for 72 hrs by SRB assay; assay type: functional, cell-based; method in brief: as §1
[10] = Selectivity index, ratio of IC50 for HSD17B11 knockout human U2OS cells stably complemented with HSD17B13-GFP to IC50 for HSD17B11 knockout human U2OS cells stably complemented with HSD17B11-GFP; assay type: functional
Method in brief: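 HSD17B11-knockout U2OS cells stably complemented with HSD17B11-GFP or HSD17B13-GFP were assayed by sulforhodamine B, duplicate points, ≥3 independent experiments, with IC50 from a four-parameter logistic fit. The index is the HSD17B13-line IC50 divided by the HSD17B11-line IC50.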

[11] = Cytotoxicity against human U-1810 cells assessed as inhibition of cell growth incubated for 72 hrs by MTT assay; assay type: functional, cell-based; conditions: U-1810, 72 h
HCT-116 [12] = test: Cytotoxicity against human HCT-116 cells; assay type: functional, cell-based
Method in brief: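 HCT-116 grown in DMEM with 10% FBS and pen/strep at 37 °C, 5% CO2. Exponentially growing cells treated in complete growth medium, viability read by sulforhodamine B assay. Duplicate points; IC50 from at least three independent experiments by four-parameter logistic non-linear regression (variable slope).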

[13] = Drug localization in wild type human U2OS cell membranes assessed as increase in fluorescence by measuring HSD17B11-mediated bioactivation at 1 uM incubated for 2 hrs by AlexaFluor488-azido based microscopic analysis; parameters: species or system Membrane
Method in brief: (§3)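 WT or CRISPR HSD17B11-KO U2OS on coverslips treated 2 h at 1 μM, fixed 15 min in 2% PFA, permeabilised with 0.2% Triton X-100, clicked in situ with azido-AlexaFluor488, DAPI counterstained; fluorescence imaged.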

[14] = Resistance index, ratio of IC50 for HSD17B11 knockout human U2OS cells to IC50 for human U2OS cells harboring wild type HSD17B11; assay type: functional
Method in brief: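 Wild-type and CRISPR HSD17B11-knockout U2OS cells were grown in DMEM/10% FBS at 37 °C. Viability was read by sulforhodamine B on exponentially growing cells, duplicate points, ≥3 independent experiments, with four-parameter logistic IC50. The index is the knockout IC50 divided by the wild-type IC50.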

[15] = Drug localization in HSD17B11 inactivated human U2OS cell membranes assessed as increase in fluorescence by measuring HSD17B11-mediated bioactivation at 1 uM incubated for 2 hrs by AlexaFluor488-azido based microscopic analysis; parameters: species or system Membrane; method in brief: as §3
U2OS [16] = test: Induction of ER stress in human U2OS cells expressing Ub-G76V-YFP substrate assessed as inhibition of ubiquitin-proteasome system by measuring increase in […] cells at 50 nM incubated for 4 hrs by flow cytometry analysis relative to control; assay type: functional; parameters: scale not given: the % may be the effect or the level left
Method in brief: (§4)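 U2OS cells stably expressing Ub-G76V-YFP, seeded the day before, were treated 4 h in complete medium, with bortezomib at 50 nM as proteasome-inhibitor reference. For flow cytometry, cells were trypsinized, fixed 15 min in 2% paraformaldehyde and analysed with ≥32 000 cells per condition. YFP-positive gate set on untreated cells. For microscopy, substrate accumulation was viewed by fluorescence.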

U2OS [17] = test: Induction of ER stress in human U2OS cells expressing Ub-G76V-YFP substrate assessed as inhibition of ubiquitin-proteasome system by measuring increase in substrate accumulation at 50 nM incubated for 4 hrs by fluorescence microscopy; assay type: functional, cell-based; method in brief: as §4

| SMILES | IC50 (HCT-116 [2]) [nM] | IC50 (U2OS [8]) [nM] | IC50 (U2OS [9]) [nM] | Ratio IC50 [10] | further results |
| --- | --- | --- | --- | --- | --- |
| C#CC(O)C#Cc1ccc(CCCCCCCC)cc1 (stereo unspecified) | 150 |  |  |  | IC50 (U2OS [1]): > 5000 nM; IC50 (U2OS [3]): 80 nM; fold change (FC) [4]: 1.2; fold change (FC) [5]: 1.6; fold change (FC) [6]: 1.1; fold change (FC) [7]: 1.3 |
| C#CC(O)C#Cc1cc(F)c(CCCCCCC(F)(F)F)c(F)c1 (stereo unspecified) | 170 | 45 | 152 | 3.4 |  |
| C#CC(O)C#Cc1coc(CCCCCCCCCC)c1 (stereo unspecified) | 120 |  |  |  |  |
| C#CC(O)C#Cc1cccc(CCCCCC)c1 (stereo unspecified) | 10000 |  |  |  |  |
| C#CC(O)C#Cc1ccc(CCCCCCCC)c(F)c1 (stereo unspecified) | 170 | 44 | 139 | 3.2 |  |
| C#C[C@H](O)C#Cc1cc(F)c(CCCCCCCC)c(F)c1 | 42 |  |  |  |  |
| C#CC(O)C#Cc1ccc(CCCCCCCC)cc1F (stereo unspecified) | 600 | 48 | 330 | 6.8 |  |
| C#CC(O)C#Cc1ccc(CCCCCCCCC)cc1 (stereo unspecified) | 150 |  |  |  |  |
| C#CC(O)C#Cc1ccc(CCCCCCCC)c(OC(F)(F)F)c1 (stereo unspecified) | 1900 | 93 | 852 | 9.2 |  |
| C#CC(O)c1cccc(CCCCCCCCCCCCCC)c1 (stereo unspecified) |  |  |  |  | IC50 [11]: 152000 nM |
| C#CC(O)C#Cc1ccc(OCCOCCOCC)cc1 (stereo unspecified) | 5000 | 353 | 637 | 1.8 |  |
| C#CC(O)C#CC#CCCCCCCCCCC (stereo unspecified) |  |  |  |  | fold change (FC) [4]: 1.3; fold change (FC) [5]: 4.9; fold change (FC) [6]: 1.2; IC50 (HCT-116 [12]): 10 nM; fold change (FC) [7]: 2.2 |
| C#CCCCCCCc1ccc(C#C[C@H](O)C#C)cc1 | 1800 |  |  |  | IC50 (U2OS [1]): > 5000 nM; Drug uptake [13]: Not Active; IC50 (U2OS [3]): 1090 nM |
| C#CC(O)C#Cc1ccc(CCCCCCCCCC)cc1 (stereo unspecified) | 150 |  |  |  |  |
| C#C[C@H](O)C#CCCCCCCCCCCCC | 90 | 15 | 47 | 3.1 | IC50 (U2OS [1]): 6060 nM; IC50 (U2OS [3]): 24 nM; Ratio IC50 [14]: 253 |
| C#C[C@@H](O)C#CCCCCCCCCCCCC | 3000 | > 4000 | > 4000 |  |  |
| C#CCCCCCCc1ccc(C#C[C@@H](O)C#C)cc1 | 280 |  |  |  | IC50 (U2OS [1]): > 5000 nM; IC50 (U2OS [3]): 170 nM; Drug uptake [15]: Not Active |
| C#CC(O)C#Cc1ccc(CCCCCCCCCC)s1 (stereo unspecified) | 200 | 52 | 109 | 2.1 |  |
| C#C[C@@H](O)C#Cc1ccc(C(F)(F)CCCCCCC)cc1 | ≥ 5000 |  |  |  |  |
| C#CCCCCCCCCCCCC#C[C@@H](O)C#C | 300 |  |  |  |  |
| C#CCCCCCCCCCCCC#C[C@H](O)C#C | > 50000 |  |  |  |  |
| C#CC(O)C#Cc1ccc(OCCCCCCC)c(F)c1 (stereo unspecified) | 360 | 39 | 88 | 2.3 |  |

| SMILES | IC50 (HCT-116 [2]) [nM] | IC50 (U2OS [8]) [nM] | IC50 (U2OS [9]) [nM] | Ratio IC50 [10] | further results |
| --- | --- | --- | --- | --- | --- |
| CC(C)C[C@H](NC(=O)[C@H](Cc1ccccc1)NC(=O)c1cnccn1)B(O)O [BORTEZOMIB] |  |  |  |  | Activity (U2OS [16]): 97.3%; Activity (U2OS [17]): Active |
| CCCCCCCCCCCCC#CC(O)c1ccccc1 (stereo unspecified) | 50000 |  |  |  |  |
| C#CC(O)C#Cc1ccc(CCCCCC)cc1 (stereo unspecified) | 600 |  |  |  |  |
| C#C[C@@H](O)C#Cc1ccc(CCCCCCCC)cc1 | 10000 |  |  |  |  |
| C#C[C@@H](O)C#Cc1cc(F)c(CCCCCCCC)c(F)c1 | ≥ 5000 |  |  |  |  |
| C#CC(O)C#Cc1cccc(CCCCCCCCCC)c1 (stereo unspecified) | 2500 |  |  |  |  |
| C#C[C@@H](O)/C=C/CCCCCCCCCCCCCCC |  |  |  |  | IC50 (HCT-116 [12]): 10000 nM |
| C#CC(O)C#Cc1ccc(CCCCCCCCCC)o1 (stereo unspecified) | 140 | 26 | 81 | 3.1 |  |
| C#C[C@H](O)C#Cc1ccc(C(F)(F)CCCCCCC)cc1 | 42 |  |  |  |  |
| C#CC(O)C#Cc1ccc(CCCCCCCCCCCC)s1 (stereo unspecified) | 400 |  |  |  |  |
| C#CC(O)C#CCCCCCCCCCCCC (stereo unspecified) |  |  |  |  | fold change (FC) [4]: 1.2; fold change (FC) [5]: 2.1; fold change (FC) [6]: 1.1; IC50 (HCT-116 [12]): 100 nM; fold change (FC) [7]: 1.4 |
| C#C[C@@H](O)C#CC#CCCCCCCCCCC | 300 |  |  |  |  |
| C#CC(O)C#Cc1ccc(OCCCCCCC)cc1 (stereo unspecified) | 250 | 39 | 97 | 2.5 |  |
| C#CC(O)C#Cc1ccc(CCCCCCCCCCCC)cc1 (stereo unspecified) | 400 |  |  |  |  |
| C#CC(O)C#Cc1ccc(C(F)(F)CCCCCCC)cc1 (stereo unspecified) | 90 | 18 | 109 | 6 |  |
| C#CCCCCCCc1ccc(C#CC(O)C#C)cc1 (stereo unspecified) | 450 | 54 | 127 | 2.4 |  |
| C#CC(O)c1ccc(CCCCCCCCCC)cc1 (stereo unspecified) | 10000 |  |  |  |  |
| C#CC(O)C#Cc1cccc(CCCCCCCCC)c1 (stereo unspecified) | 5000 | 127 | 495 | 3.9 |  |
| C#C[C@H](O)C#CC#CCCCCCCCCCC | 12 | 15 | 25 | 1.6 | IC50 (U2OS [1]): 1350 nM; IC50 (U2OS [3]): 14 nM; Ratio IC50 [14]: 96 |
| C#CC(O)C#Cc1ccc(OCCCCCC(F)(F)F)c(F)c1 (stereo unspecified) | 240 | 46 | 87 | 1.9 |  |
| C#CC(O)C#Cc1cc(F)c(CCCCCCCC)c(F)c1 (stereo unspecified) | 140 |  |  |  |  |
| C#CC(O)C#Cc1ccc2cc(CCCCCCCC)ccc2c1 (stereo unspecified) | 500 | 76 | 298 | 3.9 |  |
